Screening results: PubChem, several laboratories
BB579 growth dn – growth inhibitors of yeast BB579 in restrictive medium, primary screen, yeast lifespan-shortening project, S. cerevisiae; OD615, 48 h; inhibition, % at 10 µM; actives 0.51% (n = 140,000);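 active means inhibition above a set limit, 3 SD over the mean compound inhibition, cut at about 44% in these data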
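System: Saccharomyces cerevisiae DeaD strain BB579, replicative lifespan model yeast | Buffer or medium: Restrictive glucose-based CSMM-D medium | Times: 4 h preincubation and 48 h exposure at 30 °C | Detection: OD615 turbidity measurement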
RAM inhibit – inhibitors of the yeast RAM network, primary screen, dse1pr::URA3 reporter, 5-FOA selection | AID 868, 2007 | actives 1.8% (n = 190,000) | S. cerevisiae dse1pr::URA3 reporter, 5-FOA growth OD615, 2 d; analog-sensitive cbk1-as2 kinase mutant strain | inhibition, % at 50 µM;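 active means inhibition above a set limit, 3 SD over mean compound inhibition, cut at about 8.4% in these data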;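 further: 0% = DMSO-only wells with no growth and 100% = 10 µM 1-NA-PP1 full growth; inhibition rescues growth on 5-FOA so higher OD means more RAM inhibition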
Phagocyt inh – inhibitors of macrophage phagocytosis, primary screen, imaging, J774A.1 cells, IgG beads; inhibition, % at 5 µM; J774A.1 macrophage IgG-bead phagocytosis; AID 1029, 2008; actives 0.07% (n = 110,000);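 active means inhibition above the mean of the plate negative controls plus 5 SD, cut at about 13% in these data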;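 further: phagocytic index as fraction of beads internalized from green versus red external bead signal; plate controls were DMSO negative control for no effect and cytochalasin-D positive control for full effect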
Yeast lifespan up – compounds extending yeast replicative lifespan, primary screen, S. cerevisiae, OD615; inhibition of the nicotinamide effect, % at 10 µM; AID 775, 2007; S. cerevisiae growth with nicotinamide; deaD strain in restrictive glucose medium; actives 0.68% (n = 130,000);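 active means inhibition above a set limit, placed 3 SD over the median of all compounds, cut at about 26% in these data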;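 further: 0% = nicotinamide-treated wells and 100% = cells grown without nicotinamide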
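System: DeaD-strain S. cerevisiae / Buffer or medium: CSMM-D, restrictive glucose (dextrose) synthetic minimal medium / Probe or stimulus: nicotinamide, 1.5 mM, co-present with compound / Compound: one concentration, 10 µM, DMSO 0.25% / Incubation: 48 h compound exposure at 30 °C, humidified / Technique: optical density (absorbance) at 615 nm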
RAM efflux-def – 5-FOA growth of efflux-deficient control yeast, dose response, counter-screen for RAM network inhibitor project, S. cerevisiae, OD615 | shares compounds with RAM inhibit | S. cerevisiae efflux-deficient reporter strain, 5-FOA growth OD615, 2 days | max inhibition, % | 1,200 tested, under 10 active; call rule not given here;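 further: plate controls were vehicle for no effect and reference inhibitor for full effect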
An asterisk follows results filed as active; / = not tested or not shown. This is a sample that favours compounds with a hit; in the whole collection about 2.7% have one here.

SMILES	BB579 growth dn	RAM inhibit	Phagocyt inh	Yeast lifespan up	RAM efflux-def
CCC(CC)COC(=O)C(C#N)c1nc2ccccc2nc1N1CCOCC1 (configuration not stated)	-13.7	16.4*	3.4	-1.9	4.2
CCCOC(=O)c1ccc(NC(=O)c2c(Cl)ccc(Cl)c2OC)cc1	-61.4	12.2*	-5.0	-2.5	1.6
CCOc1ccc(C(C)=O)cc1CSc1nc2nc(C)cc(C)n2n1	/	0.9	/	/	/
CN(c1ccc(C(=O)NCCSC(C)(C)C)cc1)S(=O)(=O)c1ccccc1	/	1.0	/	/	/
Cc1nn(Cc2ccccc2)c(Cl)c1C(=O)OCc1nnc(-c2ccccc2)o1	-66.8	16.4*	-0.9	2.9	2.2
CCOC(=O)c1nn(-c2ccccc2)c2nnc(Cc3ccc(C)cc3)c(=O)n12	-17.1	0.3	-2.7	9.7	/
COc1ccc(Nc2nc3c(c(=O)n(C)c(=O)n3C)n2CCO)cc1	-11.5	2.4	-0.5	0.8	/
O=C(COC(=O)c1ccc(CSc2ccc(Cl)cc2)cc1)Nc1ccccc1	-48.5	11.5*	/	10.3	2.1
C=CCn1c(COc2cc(C)ccc2C(C)C)nnc1SCC(=O)c1c(N)n(C)c(=O)n(C)c1=O	-7.2	-1.2	/	4.1	/
COc1ccc(/C=C2\SC(=O)N(CCC(=O)Nc3ccccc3)C2=O)cc1OC	-38.9	13.0*	-1.4	-2.5	1.9
CN(C)c1ccc(N=Nc2ccccc2C(=O)OCC(=O)NCC2CCCCC2)cc1	-27.0	24.7*	/	14.8	3.4
COc1cc(C(c2sc3nc(C)nn3c2O)N2CCOCC2)cc(OC)c1OC (configuration not stated)	-18.1	1.4	/	-4.9	/
COc1cc(C(c2sc3nc(C)nn3c2O)N2CCN(c3ccccc3)CC2)cc(OC)c1OC (configuration not stated)	-33.0	15.8*	/	-9.8	2.0
O=c1c2ccccc2nc(SCc2cccc(F)c2)n1Cc1ccco1	-48.2	13.7*	-1.6	9.2	6.3
COCC(C)NC(=O)/C(=C/c1ccccc1)c1ccccc1 (configuration not stated)	/	1.7	/	/	/
O=[N+]([O-])c1cc(CN2CCN(c3cccc(C(F)(F)F)c3)CC2)c2cccnc2c1O	/	-0.9	/	/	/
CCc1sc(C(=O)Nc2cc(Cl)ccc2N2CCCCC2)cc1C	-23.4	13.9*	0.2	-8.7	4.2
COc1ccccc1NC(=O)CN1CC(=O)Nc2ccccc21	/	0.8	/	/	/
Cc1nn(CC(=O)Nc2cccnc2)c(C)c1[N+](=O)[O-]	/	-1.0	/	/	/
Cc1ccc(C(=O)N2NC(c3ccc(F)cc3)C3C(=O)N(c4ccc(C)c(C)c4)C(=O)C32)cc1 (configuration not stated)	-20.6	6.7	/	6.5	/
COc1ccc(C(O)C(CN2CCOCC2)c2ccccc2)cc1F (configuration not stated)	-50.7	1.9	2.0	-1.1	/
COc1cccc(-c2csc3nnc(SCC(=O)NCc4cccs4)n23)c1	-24.3	17.4*	-0.5	5.8	1.8
N#C/C(=C\c1ccc(O)c([N+](=O)[O-])c1)C(=O)NCc1ccccc1	/	3.0	/	/	/
CN(C)c1nc(SCCOC(=O)COc2ccc(Cl)cc2Cl)nc(N(C)C)n1	-29.1	11.6*	0.0	0.5	3.1
Cc1ccc(S(=O)(=O)N2CCN(C(C)C(=O)Nc3ccccc3-c3ccccc3)CC2)cc1 (configuration not stated)	-19.1	2.2	-8.0	3.3	/
SMILES	BB579 growth dn	RAM inhibit	Phagocyt inh	Yeast lifespan up	RAM efflux-def
O=C(CN(C(=O)CSc1nnc(COc2ccccc2)o1)c1ccc(F)cc1)NC1CCCC1	-36.9	15.4*	-0.8	5.5	1.9
O=C(NC1CCCCC1)c1nc2c(nnn2Cc2ccccc2Cl)c(=O)[nH]1	-2.8	1.9	/	14.2	/
CCOC(=O)c1c(C)[nH]c(N=Nc2ccccc2C)c1C	-6.7	19.6*	/	-10.8	4.8
CCOC(=O)c1cccc(NC(=O)CSc2nnc(COc3ccccc3C)o2)c1	5.6	12.0*	-0.2	-2.8	1.5
CCc1ccc(NC(=O)c2ccccc2SC)cc1	/	0.6	/	/	/
Cn1nc(C(F)(F)F)c(/C=N/OC(=O)c2ccccc2)c1SCc1ccccc1Cl	-28.0	12.1*	-2.5	6.3	2.3
CCN(CC)S(=O)(=O)c1ccc(Cl)c(C(=O)Nc2nncs2)c1	-2.7	-1.2	-2.3	-3.0	/
CC(NC(=S)Nc1ccc(S(=O)(=O)N2CCOCC2)cc1)C1CC2CCC1C2 (configuration not stated)	-0.8	3.3	-6.8	-2.0	/
COc1cc(/C=C/C(=O)OCC(=O)Nc2ccccc2Sc2ccc(Cl)cc2)ccc1O	-38.9	15.2*	-4.2	-2.3	4.2
CC(C)OC(=O)CC(=O)CSc1nc(-c2ccc(F)cc2)cc(-c2ccccc2)c1C#N	-10.0	14.5*	-11.4	2.5	4.6
NC(=O)c1cc(N=Nc2c(N)[nH]n(-c3c(Cl)cc(Cl)cc3Cl)c2=O)ccc1Cl	/	5.5	/	/	/
C=CCn1c(SCCC)nc2sc3c(c2c1=O)CCc1ccccc1-3	-24.6	14.8*	-10.1	4.5	3.1
Cc1cc(C(=O)CSc2nn3c(=O)c(C(C)(C)C)nnc3s2)c(C)n1C	/	2.3	/	/	/
COc1ccccc1OCC(=O)Nc1ccc(CSc2ccccc2)cc1C	-28.9	17.8*	-1.1	-0.5	3.1
Cc1ccc(C(=O)O/N=C\c2ccc(N3CCCCC3)c([N+](=O)[O-])c2)cc1	-15.3	15.9*	/	-3.2	3.0
COC(=O)c1cccc(S(=O)(=O)N(Cc2ccco2)Cc2cc3ccc(OC)cc3[nH]c2=O)c1	-13.6	4.7	-0.8	-5.1	/
CNC(=S)N1N=C(c2ccc(C)cc2)CC1c1ccc(Br)cc1 (configuration not stated)	-56.4	21.4*	-1.1	-5.6	2.4
CCc1nnc(NC(=O)CSc2nc(-c3ccccc3)nc3ccccc23)s1	-6.6	0.9	-6.5	-1.0	/
CCOc1ccccc1OCCCCCc1c(C)n[nH]c1C	-18.5	-0.6	3.0	-7.3	/
O=C(COC(=O)c1ccccc1Nc1ccc(SC(F)F)cc1)NC1CC1	-2.3	12.5*	-5.7	-0.6	2.4
CC1CCCC(NC(=O)COC(=O)CSc2ccc3ccccc3c2)C1C (configuration not stated)	-28.9	12.5*	-0.2	10.2	2.6
CC(=O)Nc1ccccc1OCC(=O)NCC(F)(F)F	/	1.1	/	/	/
COc1cccc(NC(=O)CSc2nnc(COc3ccc4c(c3)CCCC4)o2)c1	-19.5	12.1*	1.5	/	2.1
CCOC(=O)c1cnc(SC)nc1Nc1cccc(F)c1	-19.6	15.6*	-0.5	-9.8	2.2
CC(C)=CCc1c(O)c(CC=C(C)C)c2c(c1O)C(=O)CC(c1ccc(O)cc1)O2 (configuration not stated)	/	13.2*	/	/	4.6
COc1ccc(N2C(=O)C3C(c4ccc(C(=O)O)cc4)NC(Cc4ccccc4)(C(=O)O)C3C2=O)c([N+](=O)[O-])c1 (configuration not stated)	/	-0.4	/	/	/
CC(C(=O)NCc1ccc(F)cc1)c1ccc([N+](=O)[O-])cc1 (configuration not stated)	/	3.8	/	/	/
Cc1cccc(NC2=CC(=O)CC(C)(C)C2)c1C	/	0.4	/	/	/
C=CCn1c(COc2ccccc2)nnc1SCC(=O)Nc1ccc2c(c1)OCCO2	-16.3	4.4	0.9	-1.6	/
O=C(CSc1ccc(Cl)cc1Cl)N1CCC(c2nc3ccccc3s2)CC1	-52.7	13.0*	/	-12.0	2.0
